Measured values taken from ChEMBL document CHEMBL1131611, “N-(Iodopropenyl)-octahydrobenzo[f]- and -[g]quinolines: synthesis and adrenergic and dopaminergic activity studies” (J Med Chem, 1998).

Assays:
Format in all cases: cell membranes, Membrane
[1] = target: T1, Adrenergic receptor alpha-2 (Rattus norvegicus, UniProt P22086+P19328+P22909); experiment: Displacement of [3H]rauwolscine from Alpha-2 adrenergic receptor of rat cortical membranes
T1 sequence (P22086 whole entry): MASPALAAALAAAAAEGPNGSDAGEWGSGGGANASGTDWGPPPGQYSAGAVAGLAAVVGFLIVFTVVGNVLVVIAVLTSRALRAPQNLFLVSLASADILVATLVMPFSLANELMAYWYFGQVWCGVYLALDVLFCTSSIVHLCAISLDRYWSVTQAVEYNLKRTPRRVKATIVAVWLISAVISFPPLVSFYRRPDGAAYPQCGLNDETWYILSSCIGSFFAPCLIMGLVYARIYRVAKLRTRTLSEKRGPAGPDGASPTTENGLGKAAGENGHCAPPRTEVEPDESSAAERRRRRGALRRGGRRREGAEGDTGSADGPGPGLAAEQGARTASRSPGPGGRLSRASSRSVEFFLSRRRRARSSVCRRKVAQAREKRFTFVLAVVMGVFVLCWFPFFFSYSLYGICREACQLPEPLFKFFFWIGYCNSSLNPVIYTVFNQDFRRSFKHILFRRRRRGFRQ
T1 sequence (P19328 whole entry): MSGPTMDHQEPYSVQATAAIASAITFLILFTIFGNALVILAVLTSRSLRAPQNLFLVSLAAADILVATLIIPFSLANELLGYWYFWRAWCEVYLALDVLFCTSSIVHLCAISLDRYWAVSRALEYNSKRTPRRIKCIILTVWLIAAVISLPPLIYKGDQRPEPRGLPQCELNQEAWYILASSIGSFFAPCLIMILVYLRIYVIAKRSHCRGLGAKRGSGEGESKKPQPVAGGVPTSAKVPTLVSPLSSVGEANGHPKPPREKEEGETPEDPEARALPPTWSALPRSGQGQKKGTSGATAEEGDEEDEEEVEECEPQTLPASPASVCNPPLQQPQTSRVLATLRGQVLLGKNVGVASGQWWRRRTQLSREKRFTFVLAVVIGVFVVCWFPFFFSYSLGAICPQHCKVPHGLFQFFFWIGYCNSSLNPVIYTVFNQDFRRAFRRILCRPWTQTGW
T1 sequence (P22909 whole entry): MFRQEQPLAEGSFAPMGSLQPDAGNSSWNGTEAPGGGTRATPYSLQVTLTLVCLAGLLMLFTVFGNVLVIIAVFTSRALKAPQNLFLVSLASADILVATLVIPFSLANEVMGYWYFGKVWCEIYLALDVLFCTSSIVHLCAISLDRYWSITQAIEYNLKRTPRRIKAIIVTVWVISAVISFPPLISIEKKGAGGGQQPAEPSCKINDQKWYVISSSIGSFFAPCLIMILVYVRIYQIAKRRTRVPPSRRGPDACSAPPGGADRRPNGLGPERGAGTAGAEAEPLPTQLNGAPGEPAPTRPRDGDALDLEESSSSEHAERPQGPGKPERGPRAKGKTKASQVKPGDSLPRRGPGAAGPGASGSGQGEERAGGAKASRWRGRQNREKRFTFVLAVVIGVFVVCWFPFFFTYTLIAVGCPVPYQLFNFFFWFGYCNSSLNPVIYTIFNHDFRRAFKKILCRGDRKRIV

D(1A) dopamine receptor [2] = target: T2, D(1A) dopamine receptor (Rattus norvegicus, UniProt P18901); experiment: Inhibition of specific binding of [3H]-SCH- 23390 to Dopamine receptor D1 in rat striatal membranes; NA= Not active up to a concentration of 5 uM
How it was run: (§1)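 Competition radioligand binding in rat striatal membranes: D2 sites labelled with [3H]spiroperidol and D1 sites with [3H]SCH-23390. Inhibition of specific binding was measured. Three experiments, each in duplicate. Compounds were tested up to 5 μM, and those without binding at that level were scored not active.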

D(2) dopamine receptor [3] = target: T3, D(2) dopamine receptor (Rattus norvegicus, UniProt P61169); experiment: Displacement of [3H]spiroperidol from Dopamine receptor D2 of rat striatal membranes; how it was run: as §1
D(2) dopamine receptor [4] = target: T3, D(2) dopamine receptor; experiment: Inhibition of specific binding of [3H]spiroperidol to Dopamine receptor D2 in rat striatal membranes; how it was run: as §1
D(1A) dopamine receptor [5] = target: T2, D(1A) dopamine receptor; experiment: Displacement of [3H]-SCH- 23390 from Dopamine receptor D1 of rat striatal membranes; how it was run: as §1
[6] = target: T4, Adrenergic receptor alpha-1 (Rattus norvegicus, UniProt P15823+P23944+P43140); experiment: Displacement of [3H]prazosin from Alpha-1 adrenergic receptor of rat cortical membranes
T4 sequence (P15823 whole entry): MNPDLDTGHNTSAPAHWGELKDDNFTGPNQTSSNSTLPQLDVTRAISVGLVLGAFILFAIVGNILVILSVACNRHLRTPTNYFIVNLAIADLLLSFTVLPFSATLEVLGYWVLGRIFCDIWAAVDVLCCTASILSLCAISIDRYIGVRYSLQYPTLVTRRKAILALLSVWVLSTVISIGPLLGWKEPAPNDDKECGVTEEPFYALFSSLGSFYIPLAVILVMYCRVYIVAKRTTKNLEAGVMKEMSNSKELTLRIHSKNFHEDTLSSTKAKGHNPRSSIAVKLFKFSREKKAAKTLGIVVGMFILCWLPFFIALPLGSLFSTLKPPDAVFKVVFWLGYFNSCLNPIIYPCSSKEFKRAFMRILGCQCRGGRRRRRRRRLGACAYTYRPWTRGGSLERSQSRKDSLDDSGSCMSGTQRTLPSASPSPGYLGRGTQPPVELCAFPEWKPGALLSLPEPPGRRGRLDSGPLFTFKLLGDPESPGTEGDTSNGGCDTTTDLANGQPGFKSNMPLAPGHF
T4 sequence (P23944 whole entry): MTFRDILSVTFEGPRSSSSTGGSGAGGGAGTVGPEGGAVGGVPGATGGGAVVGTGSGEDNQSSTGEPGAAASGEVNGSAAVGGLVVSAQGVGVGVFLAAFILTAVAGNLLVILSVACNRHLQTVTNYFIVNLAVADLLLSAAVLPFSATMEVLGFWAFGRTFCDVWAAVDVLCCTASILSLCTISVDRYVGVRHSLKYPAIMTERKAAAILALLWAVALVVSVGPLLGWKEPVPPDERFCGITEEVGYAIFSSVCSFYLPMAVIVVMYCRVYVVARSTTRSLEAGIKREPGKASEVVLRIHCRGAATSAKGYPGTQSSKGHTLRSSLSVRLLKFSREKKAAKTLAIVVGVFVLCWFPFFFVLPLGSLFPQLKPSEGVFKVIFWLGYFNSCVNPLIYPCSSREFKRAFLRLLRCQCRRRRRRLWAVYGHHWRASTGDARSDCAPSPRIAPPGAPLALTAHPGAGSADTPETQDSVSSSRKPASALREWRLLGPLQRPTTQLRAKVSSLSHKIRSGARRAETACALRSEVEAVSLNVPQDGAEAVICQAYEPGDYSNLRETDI
T4 sequence (P43140 whole entry): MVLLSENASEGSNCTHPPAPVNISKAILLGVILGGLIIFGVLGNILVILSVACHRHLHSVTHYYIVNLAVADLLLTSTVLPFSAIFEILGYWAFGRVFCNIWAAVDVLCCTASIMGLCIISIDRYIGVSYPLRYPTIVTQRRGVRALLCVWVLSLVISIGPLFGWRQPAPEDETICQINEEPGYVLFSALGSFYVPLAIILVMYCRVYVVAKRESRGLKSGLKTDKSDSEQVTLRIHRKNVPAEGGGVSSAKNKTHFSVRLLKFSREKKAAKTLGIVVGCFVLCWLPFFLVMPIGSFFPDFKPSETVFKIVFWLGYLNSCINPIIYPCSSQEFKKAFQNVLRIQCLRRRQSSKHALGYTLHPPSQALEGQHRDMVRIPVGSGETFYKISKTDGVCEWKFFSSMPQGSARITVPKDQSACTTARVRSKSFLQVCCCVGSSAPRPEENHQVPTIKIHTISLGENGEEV

[7] = target: T1, Adrenergic receptor alpha-2; experiment: Inhibition of specific binding of [3H]rauwolscine to Alpha-2 adrenergic receptor in rat cortical membranes
D(1A) dopamine receptor [8] = target: T2, D(1A) dopamine receptor; experiment: Inhibition of specific binding of [3H]-SCH- 23390 to Dopamine receptor D1 in rat striatal membranes; Not active up to a concentration of 5 uM; how it was run: as §1

T3 sequence (P61169 whole entry): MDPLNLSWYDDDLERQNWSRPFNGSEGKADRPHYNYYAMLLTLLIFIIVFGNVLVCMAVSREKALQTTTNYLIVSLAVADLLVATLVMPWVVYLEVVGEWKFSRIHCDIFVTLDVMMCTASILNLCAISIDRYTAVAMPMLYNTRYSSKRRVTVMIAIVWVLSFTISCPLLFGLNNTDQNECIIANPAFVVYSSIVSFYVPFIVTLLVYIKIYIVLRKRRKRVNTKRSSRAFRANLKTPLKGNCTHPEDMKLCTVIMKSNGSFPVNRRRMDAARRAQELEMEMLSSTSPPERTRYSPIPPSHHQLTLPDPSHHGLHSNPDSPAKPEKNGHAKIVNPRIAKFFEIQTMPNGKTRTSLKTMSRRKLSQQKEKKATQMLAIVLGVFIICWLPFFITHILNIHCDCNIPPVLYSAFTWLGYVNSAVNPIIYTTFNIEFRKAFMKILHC
T2 sequence (P18901 whole entry): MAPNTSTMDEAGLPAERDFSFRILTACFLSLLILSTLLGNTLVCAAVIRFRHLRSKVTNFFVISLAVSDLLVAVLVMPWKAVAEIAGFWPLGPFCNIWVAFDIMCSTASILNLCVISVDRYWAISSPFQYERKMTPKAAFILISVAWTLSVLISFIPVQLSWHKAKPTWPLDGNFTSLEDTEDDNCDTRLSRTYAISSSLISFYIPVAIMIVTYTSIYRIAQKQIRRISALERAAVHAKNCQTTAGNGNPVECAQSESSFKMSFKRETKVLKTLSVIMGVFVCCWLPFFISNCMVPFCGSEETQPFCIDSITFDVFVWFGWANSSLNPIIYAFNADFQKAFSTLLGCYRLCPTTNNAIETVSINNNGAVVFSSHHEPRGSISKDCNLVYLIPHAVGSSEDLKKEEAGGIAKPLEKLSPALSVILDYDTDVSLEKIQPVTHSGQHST

Row | SMILES | IC50 [1] [nM] | IC50 (D(1A) dopamine receptor [2]) | IC50 (D(2) dopamine receptor [3]) | IC50 (D(2) dopamine receptor [4]) [nM] | IC50 (D(1A) dopamine receptor [5]) [nM] | IC50 [6] [nM] | IC50 [7] [nM] | IC50 (D(1A) dopamine receptor [8])
1 | C#CCN1CCC[C@@H]2c3ccccc3CC[C@H]21 | 160 | Not Active | Not Active |  |  |  |  | 
2 | Oc1cccc2c1CC1CCCN(C/C=C/I)C1C2 (stereo not given) | 0.5 |  |  | 490 | 120 | 54 |  | 
3 | C#CCN1CCCC2Cc3c(cccc3OC)CC21 (stereo not given) | 197 | Not Active | Not Active |  |  | 1850 |  | 
4 | COc1cccc2c1CC1CCCNC1C2 (stereo not given) | 67.5 | Not Active | Not Active |  |  | 2200 |  | 
5 | Oc1cccc2c1CC[C@@H]1[C@@H]2CCCN1C/C=C/I |  |  | Not Active |  | 1130 | 225 | 47 | 
6 | c1ccc2c(c1)CC1CCCNC1C2 (stereo not given) |  |  | Not Active |  |  |  | 130 | Not Active
7 | C#CCN1CCCC2Cc3ccccc3CC21 (stereo not given) | 142 |  | Not Active |  |  | 1300 |  | Not Active
8 | C#CCN1CCCC2Cc3c(O)cccc3CC21 (stereo not given) | 251 |  |  | 5110 | 700 | 209 |  | 
9 | I/C=C/CN1CCCC2Cc3ccccc3CC21 (stereo not given) | 33 |  | Not Active |  | 220 | 274 |  | 
10 | c1ccc2c(c1)CC[C@H]1NCCC[C@H]21 | 154 | Not Active | Not Active |  |  |  |  | 
11 | COc1cccc2c1CC[C@H]1NCCC[C@H]21 |  | Not Active | Not Active |  |  |  | 55 | 
12 | C#CCN1CCC[C@@H]2c3cccc(O)c3CC[C@H]21 |  |  | Not Active |  |  |  | 49 | Not Active
13 | NC1CCc2cc(O)c(O)cc2C1 (stereo not given) |  |  |  | 700 |  |  |  | 
14 | I/C=C/CN1CCC[C@@H]2c3ccccc3CC[C@H]21 |  |  | Not Active |  | 1900 | 253 | 128 | 
15 | COc1cccc2c1CC1CCCN(C/C=C/I)C1C2 (stereo not given) | 226 |  | Not Active |  | 80 | 43 |  | 
16 | C#CCN1CCC[C@@H]2c3cccc(OC)c3CC[C@H]21 |  | Not Active | Not Active |  |  | 497 | 196 | 
17 | COc1cccc2c1CC[C@@H]1[C@@H]2CCCN1C/C=C/I |  |  | Not Active |  | 270 | 508 | 18 | 
